Values joined by “and” are separate entries in the source; they are usually repeats but may differ in a detail not shown here. Equal entries are not always repeated.
What was measured:
[1] = target: S-adenosylmethionine synthase isoform type-2 (Rattus norvegicus, UniProt P18298); experiment: Inhibition constant was evaluated with kidney Methionine adenosyltransferase II form of rat methionine adenosyltransferase, when ATP was the variable substrate (60 uM)
Outline: (§1)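 Rat MAT-2 and MAT-T, partially purified as described in earlier work. Assayed at 37 °C for 10 min in duplicate in 150 mM KCl, 15 mM MgCl2, 5 mM dithiothreitol, 50 mM Tris-HCl, pH 8.2, with L-[methyl-14C]methionine and MgATP. Six to eight levels of the variable substrate (0.5-4.0 × KM), two inhibitor levels plus no-inhibitor controls. Product captured on phosphocellulose disks and counted by scintillation. Blanks lacked ATP.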

[2] = target: T1, S-adenosylmethionine synthetase (MAT 1 and MAT 2) (Rattus norvegicus, UniProt P13444+P18298); experiment: Inhibition constant was evaluated on novikoff hepatoma (MAT-T) form of rat methionine adenosyltransferase, when ATP was the variable substrate (60 uM); type: protein assay; conditions: in the assay text read “120 uM” for “60 uM”; outline: as §1
[3] = target: T1, S-adenosylmethionine synthetase (MAT 1 and MAT 2); experiment: Inhibition constant was evaluated on novikoff hepatoma (MAT-T) form of rat methionine adenosyltransferase, when methionine was the variable substrate (2 mM); type: protein assay; outline: as §1
[4] = target: T1, S-adenosylmethionine synthetase (MAT 1 and MAT 2); experiment: Inhibition constant was evaluated with kidney (MAT-2) form of rat methionine adenosyltransferase, when methionine was the variable substrate (2 mM); type: protein assay; outline: as §1
[5] = Michaelis constant (KM) was evaluated; type: ADME

S-adenosylmethionine synthase isoform type-2, sequence (P18298 whole entry, canonical isoform): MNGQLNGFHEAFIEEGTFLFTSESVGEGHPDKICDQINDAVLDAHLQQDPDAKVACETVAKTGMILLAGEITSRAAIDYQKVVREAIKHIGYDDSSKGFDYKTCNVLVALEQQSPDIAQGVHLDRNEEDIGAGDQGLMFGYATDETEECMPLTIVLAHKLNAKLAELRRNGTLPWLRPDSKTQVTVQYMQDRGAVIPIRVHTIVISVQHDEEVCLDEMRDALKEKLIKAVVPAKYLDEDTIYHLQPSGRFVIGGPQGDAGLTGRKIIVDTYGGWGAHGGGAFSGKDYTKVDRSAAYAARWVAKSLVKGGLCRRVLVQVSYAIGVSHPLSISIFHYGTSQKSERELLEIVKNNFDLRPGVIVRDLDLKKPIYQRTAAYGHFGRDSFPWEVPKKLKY

Row | Structure (SMILES) | Ki [1] [µM] | Ki [2] [µM] | Ki [3] [µM] | Ki [4] [µM] | Km [5]
1 | Nc1ncnc2c1ncn2[C@@H]1O[C@H](C(CP(=O)(O)OP(=O)(O)NP(=O)(O)O)SCCC(N)C(=O)O)[C@@H](O)[C@H]1O (stereo not given in full) | 16 | 11 | 38 | 26 | 
2 | Nc1ncnc2c1ncn2[C@@H]1O[C@H](C(CP(=O)(O)OP(=O)(O)OP(=O)(O)O)[S+]([O-])CCC(N)C(=O)O)[C@@H](O)[C@H]1O (stereo not given in full) | 140 | 81 |  |  | 
3 | Nc1ncnc2c1ncn2[C@@H]1O[C@H](COP(=O)(O)OP(=O)(O)OP(=O)(O)O)[C@@H](O)[C@H]1O |  |  |  |  | 140 µM
4 | Nc1ncnc2c1ncn2C1OC(CCP(=O)(O)OP(=O)(O)OP(=O)(O)O)[C@@H](O)[C@H]1O (stereo not given in full) |  |  |  |  | 75 µM and 310 µM
5 | CSCC[C@H](N)C(=O)O [METHIONINE] |  |  |  |  | 5 µM and 15 µM

The next lines start with the values.

Row | Ki [1] [µM] | Ki [2] [µM] | Ki [3] [µM] | Ki [4] [µM] | Km [5] | Structure (SMILES)
6 | 39 | 32 |  | 62 |  | Nc1ncnc2c1ncn2[C@@H]1O[C@H](C(CP(=O)(O)OP(=O)(O)OP(=O)(O)O)SCCC(N)C(=O)O)[C@@H](O)[C@H]1O (single isomer, unassigned; epimer 1)
7 | 180 | 148 |  | 200 |  | Nc1ncnc2c1ncn2[C@@H]1O[C@H](C(CP(=O)(O)OP(=O)(O)OP(=O)(O)O)SCCC(N)C(=O)O)[C@@H](O)[C@H]1O (single isomer, unassigned; epimer 2)

From ChEMBL document CHEMBL1123194, “Isozyme-specific enzyme inhibitors. 11. L-homocysteine-ATP S-C5' covalent adducts as inhibitors of rat methionine adenosyltransferases” (J Med Chem, 1986)
